Measurements taken from ChEMBL document CHEMBL4049388, “Facile and efficient access to Androsten-17-(1',3',4')-pyrazoles and Androst-17β-(1',3',4')-pyrazoles via Vilsmeier reagents, and their antiproliferative activity evaluation in vitro” (Eur J Med Chem, 2017).
Calls of active or inactive are those of the source. The rule behind the calls is not given here.

Experiments:
[1] = tested on: HeLa; assay: Cell cycle arrest in human HeLa cells assessed as accumulation at G2 phase at 5 uM after 24 hrs by propidium iodide staining based flow cytometry (reference value: 24.36%); type: functional
[2] = tested on: HeLa; assay: Induction of apoptosis in human HeLa cells assessed as total cells at late apoptotic stage at 7.5 uM after 24 hrs by Annexin-V-FITC/propidium iodide staining based flow cytometry (reference value: 0.03%); type: functional
Outline: (§1)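 Hela cells seeded at 10^6 per well and stabilized 24 h at 37 °C, 5% CO2. Then treated 24 h at 2.5, 5.0 or 7.5 μM, DMSO negative control. Cells washed in cold PBS, resuspended at 1×10^6 cells/mL in cold binding buffer, stained with annexin V-FITC then PI for 15 min in dark, analysed by flow cytometry.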

[3] = tested on: HeLa; assay: Cell cycle arrest in human HeLa cells assessed as accumulation at G2 phase at 2.5 uM after 24 hrs by propidium iodide staining based flow cytometry (reference value: 24.36%); type: functional
[4] = tested on: HeLa; assay: Induction of apoptosis in human HeLa cells assessed as gated cells at early apoptotic stage at 2.5 uM after 24 hrs by Annexin-V-FITC/propidium iodide staining based flow cytometry (reference value: 0.04%); type: functional; outline: as §1
[5] = tested on: HEK-293T; assay: Cytotoxicity against human 293T cells after 72 hrs by SRB assay; type: cell-based
Outline: (§2)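 SRB assay on 293T, A549, Hela and MCF-7 cells, with cisplatin as reference control. IC50 calculated for each compound from triplicate assays.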

[6] = tested on: HeLa; assay: Induction of apoptosis in human HeLa cells assessed as total cells at viable stage at 2.5 uM after 24 hrs by Annexin-V-FITC/propidium iodide staining based flow cytometry (reference value: 96.16%); type: functional; outline: as §1
[7] = tested on: HeLa; assay: Induction of apoptosis in human HeLa cells assessed as gated cells at viable stage at 7.5 uM after 24 hrs by Annexin-V-FITC/propidium iodide staining based flow cytometry (reference value: 99.88%); type: functional; outline: as §1
[8] = tested on: HeLa; assay: Induction of apoptosis in human HeLa cells assessed as gated cells at viable stage at 5 uM after 24 hrs by Annexin-V-FITC/propidium iodide staining based flow cytometry (reference value: 99.88%); type: functional; outline: as §1
[9] = tested on: HeLa; assay: Cell cycle arrest in human HeLa cells assessed as accumulation at G2 phase at 7.5 uM after 24 hrs by propidium iodide staining based flow cytometry (reference value: 24.36%); type: functional
[10] = tested on: HeLa; assay: Induction of apoptosis in human HeLa cells assessed as total cells at early apoptotic stage at 7.5 uM after 24 hrs by Annexin-V-FITC/propidium iodide staining based flow cytometry (reference value: 0.04%); type: functional; outline: as §1
[11] = tested on: HeLa; assay: Induction of apoptosis in human HeLa cells assessed as gated cells at early apoptotic stage at 7.5 uM after 24 hrs by Annexin-V-FITC/propidium iodide staining based flow cytometry (reference value: 0.04%); type: functional; outline: as §1
[12] = tested on: HeLa; assay: Induction of apoptosis in human HeLa cells assessed as total cells at necrotic stage at 5 uM after 24 hrs by Annexin-V-FITC/propidium iodide staining based flow cytometry (reference value: 0.05%); type: functional; outline: as §1
[13] = tested on: HeLa; assay: Induction of apoptosis in human HeLa cells assessed as total cells at viable stage at 5 uM after 24 hrs by Annexin-V-FITC/propidium iodide staining based flow cytometry (reference value: 96.16%); type: functional; outline: as §1
[14] = tested on: HeLa; assay: Induction of apoptosis in human HeLa cells assessed as gated cells at necrotic stage at 7.5 uM after 24 hrs by Annexin-V-FITC/propidium iodide staining based flow cytometry (reference value: 0.05%); type: functional; outline: as §1
[15] = tested on: HeLa; assay: Induction of apoptosis in human HeLa cells assessed as total cells at late apoptotic stage at 2.5 uM after 24 hrs by Annexin-V-FITC/propidium iodide staining based flow cytometry (reference value: 0.03%); type: functional; outline: as §1
[16] = tested on: HeLa; assay: Induction of apoptosis in human HeLa cells assessed as total cells at early apoptotic stage at 5 uM after 24 hrs by Annexin-V-FITC/propidium iodide staining based flow cytometry (reference value: 0.04%); type: functional; outline: as §1
[17] = tested on: MCF7; assay: Cytotoxicity against human MCF7 cells assessed as growth inhibition at 10 uM after 72 hrs by SRB assay relative to control; type: functional; conditions: MCF7, 72 h, read-out: GI
Outline: (§3)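 SRB single-dose screen at 10 μM on 293T, A549, Hela and MCF-7 cells. Results reported as percent inhibitory ratio (mean ± SD).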

[18] = tested on: HeLa; assay: Cell cycle arrest in human HeLa cells assessed as accumulation at S phase at 7.5 uM after 24 hrs by propidium iodide staining based flow cytometry (reference value: 18.92%); type: functional
[19] = tested on: HeLa; assay: Induction of apoptosis in human HeLa cells assessed as total cells at viable stage at 7.5 uM after 24 hrs by Annexin-V-FITC/propidium iodide staining based flow cytometry (reference value: 96.16%); type: functional; outline: as §1
[20] = tested on: HeLa; assay: Induction of apoptosis in human HeLa cells assessed as gated cells at necrotic stage at 5 uM after 24 hrs by Annexin-V-FITC/propidium iodide staining based flow cytometry (reference value: 0.05%); type: functional; outline: as §1
[21] = tested on: HeLa; assay: Induction of apoptosis in human HeLa cells assessed as gated cells at early apoptotic stage at 5 uM after 24 hrs by Annexin-V-FITC/propidium iodide staining based flow cytometry (reference value: 0.04%); type: functional; outline: as §1
[22] = tested on: A549; assay: Cytotoxicity against human A549 cells after 72 hrs by SRB assay; type: functional, cell-based; conditions: A549, 72 h; outline: as §2
[23] = tested on: HeLa; assay: Cell cycle arrest in human HeLa cells assessed as accumulation at S phase at 2.5 uM after 24 hrs by propidium iodide staining based flow cytometry (reference value: 18.92%); type: functional
[24] = tested on: HeLa; assay: Cytotoxicity against human HeLa cells assessed as growth inhibition at 10 uM after 72 hrs by SRB assay relative to control; type: functional; conditions: read-out: GI; outline: as §3
[25] = tested on: HeLa; assay: Induction of apoptosis in human HeLa cells assessed as total cells at necrotic stage at 7.5 uM after 24 hrs by Annexin-V-FITC/propidium iodide staining based flow cytometry (reference value: 0.05%); type: functional; outline: as §1
[26] = tested on: HeLa; assay: Induction of apoptosis in human HeLa cells assessed as gated cells at late apoptotic stage at 5 uM after 24 hrs by Annexin-V-FITC/propidium iodide staining based flow cytometry (reference value: 0.03%); type: functional; outline: as §1
[27] = tested on: HeLa; assay: Induction of apoptosis in human HeLa cells assessed as irregular nucleus at 7.5 uM after 48 hrs by Hoechst 33342 staining based fluorescence microscopic method; type: functional, cell-based
Outline: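 Hela cells seeded at 10^6 per well on cover slips and incubated 16 h. Then exposed 48 h at 2.5, 5.0 or 7.5 μM, DMSO negative control. Cells fixed in 4% paraformaldehyde for 15 min, washed in PBS, stained with Hoechst 33342 for 10 min. Nuclear morphology viewed by fluorescence microscopy, ex 350 nm / em 460 nm.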

[28] = tested on: HeLa; assay: Induction of apoptosis in human HeLa cells assessed as gated cells at late apoptotic stage at 7.5 uM after 24 hrs by Annexin-V-FITC/propidium iodide staining based flow cytometry (reference value: 0.03%); type: functional; outline: as §1
[29] = tested on: HeLa; assay: Induction of apoptosis in human HeLa cells assessed as gated cells at late apoptotic stage at 2.5 uM after 24 hrs by Annexin-V-FITC/propidium iodide staining based flow cytometry (reference value: 0.03%); type: functional; outline: as §1
[30] = tested on: HeLa; assay: Induction of apoptosis in human HeLa cells assessed as gated cells at viable stage at 2.5 uM after 24 hrs by Annexin-V-FITC/propidium iodide staining based flow cytometry (reference value: 99.88%); type: functional; outline: as §1

Compound `CCNCc1cn(-c2ccccc2)nc1C1=CC[C@H]2[C@@H]3CC=C4C[C@@H](O)CC[C@]4(C)[C@H]3CC[C@]12C` has an Activity [1] of 22.53%, an Activity [2] of 0.9% and an Activity [3] of 25.6%. The Activity [4] was 0.59%, the IC50 [5] was 0.87 µM and the Activity [6] was 95.73%. The Activity [7] was 87.49%, the Activity [8] was 93.44% and the Activity [9] was 25.31%. The Activity [10] was 7.5%, the Activity [11] was 8.37% and the Activity [12] was 3.26%. It also gave an Activity [13] of 80.32%, an Activity [14] of 3.12% and an Activity [15] of 0.16%. It also gave an Activity [16] of 2.08%, an inhibition of growth at 10 µM [17] of 89.3% and an Activity [18] of 24.77%. It also gave an Activity [19] of 78.35%, an Activity [20] of 3.79% and an Activity [21] of 2.41%. The IC50 [22] was 7.39 µM, the Activity [23] was 19.8% and the inhibition of growth at 10 µM [24] was 92.8%. The Activity [25] was 2.79%, the Activity [26] was 0.36% and the Activity [27] was “Active”. It also gave an Activity [28] of 1.01%, an Activity [29] of 0.16% and an Activity [30] of 97.93%.
